Measured values reported in publication PMC3170876 (Chemmedchem, 2011).

Experiments:
mouse 11β-HSD1 = mouse 11β-HSD1 (Mus musculus, UniProt P50172); assay: Inhibition of mouse 11β-HSD1; format: cell-based
[1] = target: human cytochrome P450 2C19 (Homo sapiens, UniProt P33261); assay: Inhibition of human cytochrome P450 2C19; format: in vitro ADME
Summary of the method: (§1)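 Human CYP450 isoform inhibition (1A2, 2C9, 2C19, 2D6, 3A4) measured as IC50 or as percent inhibition at 10 μm test compound. For 3A4, two probe substrates were used separately: 7-benzyloxy-trifluoromethylcoumarin (BFC) and […] (BQ). Each value is the mean of two measurements.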

[2] = target: T1, human cytochrome P450 1A2 (Homo sapiens, UniProt P05177); assay: Inhibition of human cytochrome P450 1A2; format: in vitro ADME
T1 sequence (P05177 1-516): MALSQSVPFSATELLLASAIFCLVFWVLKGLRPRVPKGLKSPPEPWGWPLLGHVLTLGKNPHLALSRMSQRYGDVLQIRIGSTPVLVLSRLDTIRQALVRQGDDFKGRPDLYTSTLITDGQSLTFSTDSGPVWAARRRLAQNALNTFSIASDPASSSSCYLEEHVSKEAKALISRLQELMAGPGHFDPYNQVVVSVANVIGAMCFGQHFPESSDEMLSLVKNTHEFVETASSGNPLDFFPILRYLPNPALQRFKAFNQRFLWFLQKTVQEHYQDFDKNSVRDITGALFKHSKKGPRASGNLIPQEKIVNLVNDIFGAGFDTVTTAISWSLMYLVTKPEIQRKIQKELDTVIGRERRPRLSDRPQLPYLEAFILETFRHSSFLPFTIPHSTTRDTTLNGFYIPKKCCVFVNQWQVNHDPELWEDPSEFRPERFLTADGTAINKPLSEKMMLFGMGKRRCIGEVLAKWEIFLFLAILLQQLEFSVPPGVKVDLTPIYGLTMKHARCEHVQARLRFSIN
Summary of the method: as §1

[3] = target: human cytochrome P450 3A4 (Homo sapiens, UniProt P08684); assay: Inhibition of human cytochrome P450 3A4; format: in vitro ADME; settings: IC50 CYP450 3A4-BQ, substrate BQ; mean of two measurements
Sequence of human cytochrome P450 3A4 (P08684 whole entry): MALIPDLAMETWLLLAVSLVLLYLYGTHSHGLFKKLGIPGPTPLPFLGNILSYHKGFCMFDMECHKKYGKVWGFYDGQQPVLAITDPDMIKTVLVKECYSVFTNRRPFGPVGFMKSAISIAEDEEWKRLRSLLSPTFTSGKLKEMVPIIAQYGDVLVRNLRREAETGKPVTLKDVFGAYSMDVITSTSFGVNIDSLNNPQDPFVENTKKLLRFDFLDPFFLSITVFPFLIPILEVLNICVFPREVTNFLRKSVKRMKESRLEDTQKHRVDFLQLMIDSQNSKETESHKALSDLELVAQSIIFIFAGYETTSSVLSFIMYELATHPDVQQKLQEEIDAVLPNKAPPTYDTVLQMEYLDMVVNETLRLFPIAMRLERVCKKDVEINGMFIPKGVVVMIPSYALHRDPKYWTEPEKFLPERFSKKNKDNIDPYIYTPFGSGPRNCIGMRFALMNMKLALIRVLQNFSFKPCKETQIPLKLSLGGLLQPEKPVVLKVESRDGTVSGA
Summary of the method: as §1

human 11β-HSD1 = human 11β-HSD1 (Homo sapiens, UniProt P28845); assay: 11β-HSD1 inhibition cellular assay; format: cell-based; settings: IC50, human 11β-HSD1, HEK293 cell line transfected with human HSD11B1 gene; mean of three measurements, variance less than 20 %
Sequence of human 11β-HSD1 (P28845 whole entry): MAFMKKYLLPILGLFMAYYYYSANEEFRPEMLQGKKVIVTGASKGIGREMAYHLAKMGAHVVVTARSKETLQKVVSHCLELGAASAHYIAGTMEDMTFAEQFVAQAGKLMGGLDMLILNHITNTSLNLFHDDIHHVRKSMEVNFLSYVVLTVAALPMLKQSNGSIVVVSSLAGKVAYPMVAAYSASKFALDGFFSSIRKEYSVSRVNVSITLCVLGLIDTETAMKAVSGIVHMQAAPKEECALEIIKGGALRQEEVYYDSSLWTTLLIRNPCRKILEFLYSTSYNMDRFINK

[4] = Membrane permeability in the Caco-2 cell model; format: in vitro ADME; settings: human
Summary of the method: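 Caco-2 monolayer permeability. Test compound was applied at 20 μm, and the apparent permeability coefficient (Papp) was determined in the apical-to-basolateral direction.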

17β-HSD1 = target: T2, 17β-HSD1 (Homo sapiens, UniProt P14061); assay: Selectivity: inhibition of 17β-HSD1; settings: at a concentration of 10 μM (data not shown)
T2 sequence (P14061 1-328): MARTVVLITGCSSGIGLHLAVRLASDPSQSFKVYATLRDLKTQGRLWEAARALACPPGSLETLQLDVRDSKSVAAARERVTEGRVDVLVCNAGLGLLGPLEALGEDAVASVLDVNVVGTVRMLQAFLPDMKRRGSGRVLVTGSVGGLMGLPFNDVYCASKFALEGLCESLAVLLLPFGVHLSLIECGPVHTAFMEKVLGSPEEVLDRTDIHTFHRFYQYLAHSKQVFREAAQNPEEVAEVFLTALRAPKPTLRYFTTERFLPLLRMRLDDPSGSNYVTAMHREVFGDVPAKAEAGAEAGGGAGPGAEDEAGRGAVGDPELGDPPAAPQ

human 11β-HSD2 = target: T3, human 11β-HSD2 (Homo sapiens, UniProt P80365); assay: Selectivity: inhibition of human 11β-HSD2; format: cell-based; settings: at a concentration of 10 μM (data not shown)
T3 sequence (P80365 1-405): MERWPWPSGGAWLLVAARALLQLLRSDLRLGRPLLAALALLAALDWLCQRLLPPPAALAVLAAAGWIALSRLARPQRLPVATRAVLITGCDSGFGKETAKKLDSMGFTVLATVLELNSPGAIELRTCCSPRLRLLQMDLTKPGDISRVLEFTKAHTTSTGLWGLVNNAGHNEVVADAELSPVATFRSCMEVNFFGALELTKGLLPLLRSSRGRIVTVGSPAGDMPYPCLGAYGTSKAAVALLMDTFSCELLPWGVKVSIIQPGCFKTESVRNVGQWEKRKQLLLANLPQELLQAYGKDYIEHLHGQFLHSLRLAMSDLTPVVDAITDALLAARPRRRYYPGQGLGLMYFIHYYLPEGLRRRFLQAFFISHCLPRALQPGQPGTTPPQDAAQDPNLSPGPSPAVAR

[5] = Metabolic stability in human liver microsomes; format: in vitro ADME; settings: 37 °C, NADPH, 40 min incubation, mean of two experiments
Summary of the method: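 Parent compound was incubated with human liver microsomes plus NADPH cofactor at 37 °C for 40 min. Loss of parent was followed by HPLC, and half-life and intrinsic clearance were calculated from the depletion. Values are the mean of two experiments.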

[6] = target: human cytochrome P450 2D6 (Homo sapiens, UniProt P10635); assay: Inhibition of human cytochrome P450 2D6; format: in vitro ADME
Sequence of human cytochrome P450 2D6 (P10635 whole entry): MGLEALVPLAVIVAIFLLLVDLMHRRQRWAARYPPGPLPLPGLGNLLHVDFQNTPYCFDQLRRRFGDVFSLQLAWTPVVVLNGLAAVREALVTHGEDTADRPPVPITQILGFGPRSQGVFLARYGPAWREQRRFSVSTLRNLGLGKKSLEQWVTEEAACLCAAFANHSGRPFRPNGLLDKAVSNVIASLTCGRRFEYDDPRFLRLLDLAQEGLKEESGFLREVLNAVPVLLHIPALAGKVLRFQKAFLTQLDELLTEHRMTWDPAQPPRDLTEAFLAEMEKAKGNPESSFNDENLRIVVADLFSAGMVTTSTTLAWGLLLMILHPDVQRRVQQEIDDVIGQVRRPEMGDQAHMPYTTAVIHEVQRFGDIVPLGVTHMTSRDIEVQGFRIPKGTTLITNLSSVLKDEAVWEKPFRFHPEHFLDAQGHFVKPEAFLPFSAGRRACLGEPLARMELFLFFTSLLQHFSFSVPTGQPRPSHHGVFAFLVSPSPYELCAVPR
Summary of the method: as §1

[7] = target: human cytochrome P450 2C9 (Homo sapiens, UniProt P11712); assay: Inhibition of human cytochrome P450 2C9; format: in vitro ADME
Sequence of human cytochrome P450 2C9 (P11712 whole entry): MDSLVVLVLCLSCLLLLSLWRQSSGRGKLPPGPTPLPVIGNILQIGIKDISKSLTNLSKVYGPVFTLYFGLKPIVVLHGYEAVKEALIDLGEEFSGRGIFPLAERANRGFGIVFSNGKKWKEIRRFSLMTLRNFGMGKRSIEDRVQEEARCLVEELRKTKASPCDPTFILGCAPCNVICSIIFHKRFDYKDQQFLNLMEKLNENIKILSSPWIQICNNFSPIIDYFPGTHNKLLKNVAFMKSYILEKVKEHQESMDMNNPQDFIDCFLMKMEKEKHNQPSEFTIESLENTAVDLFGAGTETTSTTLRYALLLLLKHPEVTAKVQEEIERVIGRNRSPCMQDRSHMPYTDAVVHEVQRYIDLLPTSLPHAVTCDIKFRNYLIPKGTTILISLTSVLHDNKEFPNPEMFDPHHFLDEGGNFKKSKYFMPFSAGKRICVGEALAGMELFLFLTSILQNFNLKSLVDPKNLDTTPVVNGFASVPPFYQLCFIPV
Summary of the method: as §1

Sequence of human cytochrome P450 2C19 (P33261 whole entry, canonical isoform): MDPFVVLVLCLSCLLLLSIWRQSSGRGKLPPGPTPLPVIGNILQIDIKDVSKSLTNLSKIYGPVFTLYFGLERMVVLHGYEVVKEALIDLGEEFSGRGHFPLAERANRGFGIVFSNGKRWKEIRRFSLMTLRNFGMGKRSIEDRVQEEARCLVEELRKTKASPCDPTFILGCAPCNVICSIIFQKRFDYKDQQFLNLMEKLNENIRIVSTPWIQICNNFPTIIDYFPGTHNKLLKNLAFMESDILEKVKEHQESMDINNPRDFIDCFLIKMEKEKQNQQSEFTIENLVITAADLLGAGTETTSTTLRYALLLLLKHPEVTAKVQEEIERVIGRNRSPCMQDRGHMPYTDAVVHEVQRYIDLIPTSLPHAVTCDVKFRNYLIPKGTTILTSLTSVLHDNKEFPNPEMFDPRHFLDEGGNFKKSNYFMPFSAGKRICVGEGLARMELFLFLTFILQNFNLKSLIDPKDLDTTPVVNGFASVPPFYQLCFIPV
Sequence of mouse 11β-HSD1 (P50172 whole entry): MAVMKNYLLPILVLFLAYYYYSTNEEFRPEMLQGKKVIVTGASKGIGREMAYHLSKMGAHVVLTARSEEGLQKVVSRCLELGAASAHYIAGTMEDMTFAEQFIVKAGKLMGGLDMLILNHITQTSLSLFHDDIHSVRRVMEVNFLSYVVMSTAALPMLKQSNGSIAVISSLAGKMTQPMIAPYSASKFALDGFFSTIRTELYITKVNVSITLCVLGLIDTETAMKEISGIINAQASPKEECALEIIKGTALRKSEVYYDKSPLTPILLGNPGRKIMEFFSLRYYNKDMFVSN

Compound | IC50 (mouse 11β-HSD1) [µM] | IC50 [1] [µM] | IC50 [2] [µM] | melting point [°C] | IC50 [3] [µM] | IC50 (human 11β-HSD1) [µM] | Papp A→B at 20 μM [4] [×10⁻⁶ cm/s] | inhibition against 17β-HSD1 (17β-HSD1) | inhibition against human 11β-HSD2 (human 11β-HSD2) | CLint [5] [µL/min/mg] | IC50 [6] [µM] | IC50 [7] [µM]
O=C(C[S+]([O-])Cc1cccs1)C12CC3CC(CC(C3)C1)C2 (stereo not shown) [Compound 14, 1-(Adamantan-1-yl)-2-(thiophen-2-ylmethanesulfinyl)ethanone] | 0.02 | 30 | 33 | 95 to 98 | 12 | < 0.05 | 22 | – | – | – | – | –
Cn1cnnc1SCC(=O)C12CC3CC(CC(C3)C1)C2 [Compound 28, 1-(Adamantan-1-yl)-2-(4-methyl-4H-[1,2,4]triazol-3-ylsulfanyl)-ethanone] | – | 3.6 | 21 | – | 62 | – | – | inactive | inactive | 8.7 | – | –
Cc1nnc(S(=O)(=O)CC(=O)C23CC4CC(CC(C4)C2)C3)s1 [Compound 37, 1-(Adamantan-1-yl)-2-(5-methyl-[1,3,4]thiadiazole-2-sulfonyl)ethanone] | – | 17 | > 100 | 111 to 113 | 30 | – | – | – | – | – | > 100 | 11
